Measured values published in ChEMBL document CHEMBL5096209, “Structure-Activity Studies of 3,9-Diazaspiro[5.5]undecane-Based γ-Aminobutyric Acid Type A Receptor Antagonists with Immunomodulatory Effect” (J Med Chem, 2021).

Legend:
[1] = target: GABA-A receptor; anion channel; assay: Displacement of [3H]-muscimol from rat cortical synaptic membrane GABAA receptor assessed as inhibition constant by microscint-scintillation method; format: cell membranes, Cortex
In short: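 Rat cortical synaptic membranes, washed repeatedly in 50 mM Tris-HCl pH 7.4, 70–80 μg protein. Incubated at 0 °C with 5 nM [3H]-muscimol (final) and a range of test concentrations, then filtered and counted by scintillation. Nonspecific binding defined with 1.0 mM GABA. IC50 converted to Ki by Cheng–Prusoff, triplicate, three independent experiments.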

[2] = target: T1, Gamma-aminobutyric acid receptor subunit alpha-5/beta-2/gamma-2 (Homo sapiens, UniProt P18507+P31644+P47870); assay: Antagonist activity at human alpha5beta2gamma2 GABAA receptor expressed in HEK cells by FMP assay; format: cell-based
T1 sequence (P47870 whole entry): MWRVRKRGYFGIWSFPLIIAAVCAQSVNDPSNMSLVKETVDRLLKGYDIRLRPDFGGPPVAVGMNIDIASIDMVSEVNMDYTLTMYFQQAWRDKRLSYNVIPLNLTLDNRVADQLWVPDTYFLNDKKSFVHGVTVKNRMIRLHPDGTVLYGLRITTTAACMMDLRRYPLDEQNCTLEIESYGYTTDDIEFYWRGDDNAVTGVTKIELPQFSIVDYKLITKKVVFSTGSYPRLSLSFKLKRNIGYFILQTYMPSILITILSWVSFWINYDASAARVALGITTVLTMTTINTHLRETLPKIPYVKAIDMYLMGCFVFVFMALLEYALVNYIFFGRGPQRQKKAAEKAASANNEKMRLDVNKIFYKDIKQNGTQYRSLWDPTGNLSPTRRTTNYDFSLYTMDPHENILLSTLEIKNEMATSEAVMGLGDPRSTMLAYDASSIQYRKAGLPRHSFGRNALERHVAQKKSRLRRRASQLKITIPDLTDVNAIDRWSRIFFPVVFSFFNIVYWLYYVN
T1 sequence (P18507 whole entry): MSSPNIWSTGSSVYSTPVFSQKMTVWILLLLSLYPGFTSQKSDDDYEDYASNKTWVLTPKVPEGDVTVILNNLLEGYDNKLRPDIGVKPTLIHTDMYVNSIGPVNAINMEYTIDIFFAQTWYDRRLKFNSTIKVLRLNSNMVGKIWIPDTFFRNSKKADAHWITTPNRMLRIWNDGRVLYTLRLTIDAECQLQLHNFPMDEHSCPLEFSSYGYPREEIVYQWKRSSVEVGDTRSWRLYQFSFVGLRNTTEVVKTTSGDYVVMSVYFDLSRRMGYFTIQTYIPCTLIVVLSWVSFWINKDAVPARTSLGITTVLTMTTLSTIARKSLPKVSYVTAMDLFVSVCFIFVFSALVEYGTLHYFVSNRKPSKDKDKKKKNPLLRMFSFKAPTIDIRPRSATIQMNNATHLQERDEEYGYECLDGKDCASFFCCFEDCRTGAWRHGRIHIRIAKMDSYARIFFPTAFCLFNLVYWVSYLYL
T1 sequence (P31644 whole entry): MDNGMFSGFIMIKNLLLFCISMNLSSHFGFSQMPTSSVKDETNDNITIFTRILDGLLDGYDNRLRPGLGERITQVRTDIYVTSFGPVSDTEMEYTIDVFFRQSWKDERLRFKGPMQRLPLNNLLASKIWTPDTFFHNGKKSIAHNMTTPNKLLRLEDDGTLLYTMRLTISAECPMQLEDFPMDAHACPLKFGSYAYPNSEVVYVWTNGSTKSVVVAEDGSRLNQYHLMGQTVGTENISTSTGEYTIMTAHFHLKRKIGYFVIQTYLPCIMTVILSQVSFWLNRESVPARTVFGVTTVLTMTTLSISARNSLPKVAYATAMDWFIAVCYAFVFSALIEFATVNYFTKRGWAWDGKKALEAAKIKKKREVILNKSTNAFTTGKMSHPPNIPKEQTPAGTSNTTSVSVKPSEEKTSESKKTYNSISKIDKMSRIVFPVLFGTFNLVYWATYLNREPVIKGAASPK
In short: (§1)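 Human αβγ2 receptors in HEK293 cells: α1β2γ2 stably expressed, other αβγ2 subtypes transiently transfected into HEK293 Flp-In background cells (α:β:γ 1:1:2). FLIPR membrane potential assay with ΔRFU baseline to peak/plateau and GABA EC80 as agonist. IC50 from a four-parameter fit, at least three independent experiments.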

[3] = Antagonist activity at recombinant human alpha6beta2delta GABAA receptor expressed in HEK293 Flp-In cells by FMP assay; format: cell-based, Flp-In-293
In short: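 HEK293 Flp-In cells stably expressing human δ subunit, transiently transfected with human α and β subunits (1:1) to form αβδ receptors. Read-out is the FLIPR membrane potential dye ΔRFU, baseline to peak/plateau, with GABA EC80 as agonist. Four-parameter fit of concentration–inhibition curves gives IC50, from at least three independent experiments.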

[4] = target: T2, GABA-A receptor; alpha-1/beta-2/gamma-2 (Homo sapiens, UniProt P14867+P18507+P47870); assay: Antagonist activity at human alpha1beta2gamma2 GABAA receptor expressed in HEK by FMP assay; format: cell-based; in short: as §1
T2 sequence (P14867 whole entry): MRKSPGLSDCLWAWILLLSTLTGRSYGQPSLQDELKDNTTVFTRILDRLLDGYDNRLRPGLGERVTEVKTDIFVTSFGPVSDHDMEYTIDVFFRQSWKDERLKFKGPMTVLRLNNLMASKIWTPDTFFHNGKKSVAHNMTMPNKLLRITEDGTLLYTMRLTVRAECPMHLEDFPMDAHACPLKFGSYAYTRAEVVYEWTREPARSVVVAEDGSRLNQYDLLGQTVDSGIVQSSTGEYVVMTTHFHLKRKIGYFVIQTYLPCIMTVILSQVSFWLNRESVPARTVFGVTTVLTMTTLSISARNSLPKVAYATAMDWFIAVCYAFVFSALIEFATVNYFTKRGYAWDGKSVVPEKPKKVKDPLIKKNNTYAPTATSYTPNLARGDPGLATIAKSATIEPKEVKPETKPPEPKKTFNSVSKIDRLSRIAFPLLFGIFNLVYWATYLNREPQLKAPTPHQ
T2 sequence (P47870 whole entry): T1 sequence (P47870 whole entry)
T2 sequence (P18507 whole entry): T1 sequence (P18507 whole entry)

[5] = Homo sapiens, Flp-In-293, read-out: pIC50 (converted)

Question: Which Ki [1] does the source give for `Cc1ccc(C(=O)N2CCC3(CCNCC3)CC2)cc1` here?
Answer: 520 nM

Question: For `Cc1cccc(C(=O)N2CCC3(CCNCC3)CC2)c1`, which Ki [1] is on record?
Answer: 180 nM

Question: Which IC50 [2] does the source give for `CC(=O)Nc1cccc(C(=O)N2CCC3(CCNCC3)CC2)c1` here?
Answer: 590 nM

Question: What about the IC50 ([2]; read-out: pIC50 (converted)) of the same compound?
Answer: 589 nM

Question: And the IC50 [3, 5]?
Answer: 4170 nM

Question: And the IC50 ([3]; flp-in-293)?
Answer: 4130 nM

Question: And the IC50 [4]?
Answer: 4960 nM

Question: What about the IC50 ([4]; read-out: pIC50 (converted)) of the same compound?
Answer: 5010 nM

Question: Which IC50 [2] does the source give for `O=C(Nc1cccc(C(=O)N2CCC3(CCNCC3)CC2)c1)c1cccs1` here?
Answer: 51 nM

Question: What about the IC50 ([2]; read-out: pIC50 (converted)) of the same compound?
Answer: 51.3 nM

Question: What about the IC50 [3, 5] of the same compound?
Answer: 331 nM

Question: And the IC50 ([3]; flp-in-293)?
Answer: 330 nM

Question: What about the IC50 [4] of the same compound?
Answer: 790 nM

Question: What about the IC50 ([4]; read-out: pIC50 (converted)) of the same compound?
Answer: 794 nM
